Laboratory results: ChEMBL document CHEMBL5113474, “Triazole-substituted phenylboronic acids as tunable lead inhibitors of KPC-2 antibiotic resistance” (Eur J Med Chem, 2022)
Values after ≈ are worked out from the molar mass of the structure shown. Active and inactive are the calls of the source. No cut-off for these calls is given here.

Experiments:
Klebsiella pneumoniae = test: Antibacterial activity against Klebsiella pneumoniae harboring OXA-48 assessed as bacterial growth inhibition incubated for 16 to 20 hrs by microdilution method; format: functional; conditions: time 16-20 hrs
[1] = Inhibition of class C […]beta-lactamase AmpC (unknown origin); parameters: species or system Bacteria
[2] = Inhibition of beta-lactamase TEM-1 (unknown origin); parameters: species or system Bacteria
[3] = Inhibition of Metallo-beta-lactamase VIM-1 (unknown origin); parameters: species or system Bacteria
[4] = Inhibition of beta-lactamase OXA (unknown origin); parameters: species or system Bacteria
[5] = Inhibition of beta-lactamase CTX-M (unknown origin); parameters: species or system Bacteria
[6] = Solubility of the compound at 0.1 mM in 0.1 M phosphate buffer; format: physicochemical; conditions: 100 µM
[7] = Inhibition of bacterial beta-lactamase KPC-2 expressed in Escherichia coli BL21 (DE3) using nitrocefin as substrate assessed as inhibition constant by Cheng-Prusoff equation analysis; parameters: species or system Bacteria
Escherichia coli [8] = format: functional, BL21 (DE3); conditions: time 16-18 hrs
Escherichia coli [9] = test: microbe, parasite or virus in culture; format: functional; conditions: BL21 (DE3), dose 50 µg/ml, time 16-20 hrs
Escherichia coli [10] = test: microbe, parasite or virus in culture; format: functional; conditions: BL21 (DE3), dose 5 µg/ml, time 16-20 hrs
Escherichia coli [11] = test: Potentiation of cefotaxime induced antibacterial activity against Escherichia coli expressing CMY-4/TEM-1 assessed as cefotaxime MIC at 5 ug/ml incubated for 16 to 20 hrs by microdilution method; format: functional; conditions: dose 5 µg/ml, time 16-20 hrs
In short: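 Cefotaxime MIC re-measured with the boronic acid inhibitor held at a fixed 5 μg/mL, lowered from an earlier 50 μg/ml fixed-dose combination; MICs interpreted against CLSI susceptibility categories.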

Escherichia coli [12] = test: microbe, parasite or virus in culture; format: functional; conditions: BL21 (DE3), dose 5 µg/ml, time 16-20 hrs; remark: listed apart in the source
Escherichia coli [13] = test: Antibacterial activity against Escherichia coli NCTC10418; format: functional
[14] = Cytotoxicity against HEK293 cells assessed as cell viability at 5 to 50 ug/ml incubated for 24 hrs by MTT assay relative to control; conditions: human, at 5 to 50 µg/mL
Escherichia coli [15] = test: microbe, parasite or virus in culture; format: functional; conditions: BL21 (DE3), dose 50 µg/ml, time 16-20 hrs; remark: listed apart in the source
Bacteria = test: Inhibition of bacterial beta-lactamase KPC-2 expressed in Escherichia coli BL21 (DE3) using nitrocefin as substrate at 1 uM by spectrophotometric analysis relative to control
In short: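 Purified recombinant KPC-2 tested against the chromogenic β-lactam nitrocefin at 1 µM inhibitor. Hydrolysis was followed as the rise in absorbance at 482 nm (ε482 = 17,400 M-1 cm-1). Activity is expressed as percent inhibition relative to an uninhibited control.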

[16] = Cytotoxicity against HEK293 cells assessed as cell viability at 5 to 50 ug/ml incubated for 24 hrs in presence of cefotaxime by MTT assay relative to control; conditions: human, at 5 to 50 µg/mL
physchem [17] = conditions: 0.1 M phosphate buffer, pH 4.3
[18] = Inhibition of beta-lactamase KPC-2 (unknown origin); parameters: species or system Bacteria
[19] = Inhibition of beta-lactamase SHV-12 (unknown origin); parameters: species or system Bacteria
physchem [20] = conditions: 0.1 M phosphate buffer
Escherichia coli [21] = test: Antibacterial activity against Escherichia coli expressing CMY-4/TEM-1 assessed as bacterial growth inhibition at 0.06 to 64 ug/ml incubated for 16 to 20 hrs by microdilution method; format: functional, organism-based; conditions: dose 0.06-64 µg/ml, time lower […], time upper 20.0 hrs
Proteus mirabilis = test: Antibacterial activity against Proteus mirabilis producing CTX-M-14/CMY-2 assessed as bacterial growth inhibition incubated for 16 to 20 hrs by microdilution method; format: functional; conditions: time 16-20 hrs
[22] = Inhibition of beta-lactamase PDC-3 (unknown origin); parameters: species or system Bacteria
[23] = Inhibition of beta-lactamase P99 (unknown origin); parameters: species or system Bacteria

`CO/N=C(\C(=O)N[C@@H]1C(=O)N2C(C(=O)O)=C(COC(C)=O)CS[C@H]12)c1csc(N)n1` [CEFOTAXIME] gave an MIC (Klebsiella pneumoniae) of 2 µg/mL (≈ 4.39 µM).

In the case of `NCc1ccc(C(=O)NC2Cc3cccc(C(=O)O)c3OB2O)cc1` (stereo not drawn), the IC50 [1] is reported as 270 nM, the IC50 [2] is reported as 8.1 nM and the IC50 [3] is reported as 61 nM. It also gave an IC50 [4] of 2000 nM.

For `CC(C)(O/N=C(/C(=O)NCB(O)O)c1cnc(N)s1)C(=O)O`, the Ki [5] was 4 nM.

With `OB(O)c1cc(-n2cc(-c3ccsc3)nn2)cc(F)c1F` the solubility [6] was “Insoluble”, the Ki [7] was 5900 nM and the “inhibition zone (IZ)” value (Escherichia coli [8]) was 19.8 mm.

`OB(O)c1cc(-n2cc(-c3ccsc3)nn2)c(F)cc1F` showed an MIC (Escherichia coli [9]) of at most 0.06 µg/mL, an MIC (Escherichia coli [10]) of 4 µg/mL (≈ 13 µM) and an MIC (Escherichia coli [11]) of 0.12 µg/mL. It also gave an MIC (Escherichia coli [12]) of at most 0.06 µg/mL, an MIC (Escherichia coli [13]) of over 64 µg/mL and a viability at 24 h [14] of over 80%. For the same compound, the Ki [7] was 1840 nM, the MIC (Escherichia coli [15]) was at most 0.06 µg/mL and the inhibition (Bacteria) was 21%. For the same compound, the viability at 24 h [16] was over 80%, the “inhibition zone (IZ)” value (Escherichia coli [8]) was 28.8 mm and the pKa at 100 µM (physchem [17]) was 6.27.

In the case of `O=C(Cc1cccs1)N[C@H](B(O)O)c1cccc(C(=O)O)c1`, the IC50 [18] is reported as 60 nM, the IC50 [19] is reported as 40 nM and the Ki [1] is reported as 1 nM.

With `O=[N+]([O-])c1ccc(F)c(B(O)O)c1` the pKa (physchem [20]) was 6, the “inhibition zone (IZ)” value (Escherichia coli [8]) was 30.5 mm and the pKa at 100 µM (physchem [17]) was 6.03.

In the case of `C[C@@H](O)[C@H]1C(=O)N2C(C(=O)O)=C(S[C@@H]3CN[C@H](C(=O)N(C)C)C3)[C@H](C)[C@H]12` [MEROPENEM], the Activity (Escherichia coli [21]) is reported as “Active”, the MIC (Klebsiella pneumoniae) is reported as 0.5 µg/mL (≈ 1.3 µM) and the MIC (Proteus mirabilis) is reported as 0.25 µg/mL (≈ 0.652 µM).

In the case of `O=C(Cc1cccs1)N[C@@H](Cn1cc(-c2cccc(C(=O)O)c2)nn1)B(O)O`, the IC50 [18] is reported as 40 nM, the IC50 [19] is reported as 140 nM and the Ki [22] is reported as 8 nM. For the same compound, the Ki [23] was 14 nM.

`O=C(O)c1cccc2c1OB(O)C(NC(=O)C1CCCCC1)C2` (stereo not drawn) showed an IC50 [1] of 68 nM, an IC50 [2] of 2.6 nM and an IC50 [3] of 1000 nM. For the same compound, the IC50 [4] was 220 nM.
